# Experimental data pooled from the literature.
# Lines come from different studies, so protocols differ.
# Target: Mitogen-activated protein kinase 10 (MAPK10, Homo sapiens, UniProt P53779)
SMILES,assay,setting,endpoint,result
C1=C/COCc2cc(ccc2OCCN2CCCC2)Nc2nccc(n2)-c2cccc(c2)COC/1,cell-free assay,0.1 µM,remaining signal,33%
COc1ccc2oc(-c3ccc4nc(N)oc4c3)c/c(=N\c3ccccc3NC(=O)CCN)c2c1,binding,1 µM,remaining binding,113%
C#Cc1cc(-c2cc(Nc3nc(N[C@@H](C)c4ccc(F)cn4)ncc3Cl)n[nH]2)ccc1C=O,"enzyme activity, inhibitor",0.2 µM,inhibition,6.29%
N#Cc1ccc(NC(=O)Nc2ccccc2)cc1,"cell-free assay, competition with immobilised ligand",25 µM,remaining binding,65%
C=CC(=O)N1CCC([C@@H]2CCNc3c(C(N)=O)c(-c4ccc(Oc5ccccc5)cc4)nn32)CC1,"enzyme activity, inhibitor",1 µM,inhibition,25%
C[C@H]1CC[C@H](n2c3cnccc3c3cnc(Nc4ccc5c(n4)CCN(C(=O)CO)C5)nc32)CC1,cell-free assay,1 µM,remaining signal,2.6%
C#Cc1cnc(Nc2ccnc(CO)c2)nc1Nc1ccccc1S(C)(=O)=NC#N (stereo not shown),cell-free assay,1 µM,remaining signal,91%
CN1CCN(C(=O)c2ccc(NC(=O)Nc3ccc(N(C)c4ccnc(Nc5ccc(CS(C)(=O)=O)cc5)n4)cc3)cc2)CC1,binding,1 µM,remaining binding,8.6%
CCCCC(=O)Nc1ccc(-c2ccc3ncn(CCC)c(=O)c3c2)cn1,"binding, competition with immobilised ligand",0.5 µM,remaining binding,80%
CO[C@@H]1[C@H](N(C)C(=O)c2ccccc2)C[C@H]2O[C@]1(C)n1c3ccccc3c3c4c(c5c6ccccc6n2c5c31)C(=O)NC4,"enzyme activity, inhibitor",1 µM,inhibition,33%
